Reference: PMC5598389 (Toxicology Reports, 2015)
Where “and” joins values, the source holds several entries; their conditions need not be identical. Identical values can stand only once. Entries after “also recorded” stand apart in the source; their conditions may differ. Counter-ions that a name gives are not always drawn. Like-named read-outs stand apart in the source and are kept apart here.

What was measured:
CYP2C19 = CYP2C19 (Homo sapiens, UniProt P33261); settings: 10 μM, spectrofluorimetric substrates; ref Arthur, unpublished results; cited from earlier work
[1] = 28-day and 22-week rat and 28-day dog studies; cited from earlier work
[2] = Pharmacokinetics of S2227 and M179 hydrochloride in mice; format: in vivo, male CD-1 mice; settings: for AUC(0-t): male, CD-1, mouse, plasma, po
How it was run: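 Two groups of 28 male Crl:CD-1(ICR) mice were gavaged with a 1% methylcellulose suspension of either parent (30 mg/kg) or the equimolar secondary amine hydrochloride (20 mg/kg). Blood was taken by cardiac puncture from 4 mice/group/time point at about 15 and 30 min and 1, 2, 4, 8 and 24 h. Plasma levels of parent and metabolites gave Cmax and AUClast.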

[3] = system: bone marrow polychromatic erythrocytes; assay: In vivo micronucleus assay, bone marrow PCEs; design: species or system CD-1 mice; settings: for Mortality: dose range finding
How it was run: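 Crl:CD-1(ICR) mice were gavaged for three consecutive days in 1% methylcellulose at 10 mL/kg. Dose-range phases used 3/sex/group: parent at 500–2000 mg/kg, amine salt at 125–2000 mg/kg/day. Definitive phases used 6/sex (parent) or 5/sex (amine), with MMS 40 mg/kg/day as positive control. Micronuclei were scored in 2000 bone marrow PCEs per animal, and the PCE/total erythrocyte ratio was used for cytotoxicity.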

[4] = Pharmacokinetics after single iv or oral S2227 in rats; format: in vivo, Sprague-Dawley rats; settings: for AUC(0-t) / Cmax / Tmax / half-life: Sprague-Dawley, rat; for AUC(0-t) / Cmax / Tmax / half-life / AUC0-last/dose: plasma
How it was run: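 IV dosing: 4 male and 4 female Sprague-Dawley rats given a 1 mg/kg bolus in PEG 400, with blood sampled at about 0, 2, 5, 10 and 30 min and 1, 2, 4 and 8 h. Oral dosing: 4/sex/group gavaged at 10, 30 or 100 mg/kg in 1% methylcellulose, with blood sampled at about 0, 15 and 30 min and 1, 2, 4, 8 and 24 h. Plasma was assayed for parent and metabolites.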

[5] = In vitro metabolism in liver microsomes; format: in vitro ADME; settings: Dog (60 min), positive ionization
[6] = system: S. typhimurium strains TA98, TA100, TA1535, TA1537 and E. coli strain WP2 uvrA; assay: Bacterial reverse mutation test; format: cell-based; settings: 50-5000 μg/plate, initial and confirmatory plate incorporation, ±S9
How it was run: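 OECD 471 design, run with and without Aroclor 1254-induced male Sprague-Dawley rat liver S9 (9000 × g fraction). The parent compound was tested by plate incorporation and pre-incubation at 63–1000 µg/plate. The secondary amine hydrolysis product (hydrochloride) was tested by plate incorporation only, in an initial toxicity-mutation phase and a confirmatory phase, at nominal 50–5000 µg/plate. Positive and vehicle controls ran concurrently.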

[7] = In vitro metabolism in liver microsomes; format: in vitro ADME; settings: Human (60 min), positive ionization
[8] = system: human peripheral blood lymphocytes (HPBL); assay: In vitro chromosome aberration test
[9] = In vitro metabolism in liver microsomes; format: in vitro ADME, Gottingen pig; settings: Pig (10 min), positive ionization
[10] = Pharmacokinetics after single iv or oral S2227 in dogs; format: in vivo, beagle dogs; settings: for AUC0-last ratio M179/S2227 / AUC0-last/dose: Dog (M); for AUC(0-t) / Cmax / Tmax / half-life: male, beagle, dog; for AUC(0-t) / Cmax / Tmax / half-life / AUC0-last/dose: plasma
liver cells = assay: In vivo alkaline comet assay, liver; design: species or system CD-1 mice; settings: males: 125, 250, 500 mg/kg bw; females: 250, 500, 1000 mg/kg bw (oral)
How it was run: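 Run on the same Crl:CD-1(ICR) mice as the micronucleus study, 5/sex/group. Animals received the salt of the secondary amine hydrolysis product by oral gavage for three consecutive days, with 1% methylcellulose as vehicle control. Liver cells were analysed by alkaline single-cell gel electrophoresis, scoring % tail DNA and counting "clouds" (hedgehogs) against vehicle controls.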

[11] = In vitro metabolism in liver microsomes; format: in vitro ADME, Sprague-Dawley rat; settings: Rat (20 min), positive ionization
[12] = ref Chi, unpublished results, cited from earlier work

Sequence of CYP2C19 (P33261 whole entry): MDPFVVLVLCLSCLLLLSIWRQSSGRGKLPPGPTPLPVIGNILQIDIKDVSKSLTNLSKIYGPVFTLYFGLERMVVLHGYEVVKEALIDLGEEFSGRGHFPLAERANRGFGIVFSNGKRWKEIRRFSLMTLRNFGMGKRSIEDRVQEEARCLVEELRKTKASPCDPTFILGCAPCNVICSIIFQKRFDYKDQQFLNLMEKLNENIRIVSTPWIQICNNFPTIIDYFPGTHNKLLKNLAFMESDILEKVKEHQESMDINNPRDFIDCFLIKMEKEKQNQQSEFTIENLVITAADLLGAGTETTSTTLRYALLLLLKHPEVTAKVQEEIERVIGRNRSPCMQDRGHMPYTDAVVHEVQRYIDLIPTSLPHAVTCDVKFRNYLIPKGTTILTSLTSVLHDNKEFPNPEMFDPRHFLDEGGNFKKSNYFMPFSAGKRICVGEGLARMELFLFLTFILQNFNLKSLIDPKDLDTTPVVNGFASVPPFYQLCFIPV

CCNC(=O)C1CC(C)CCC1C(C)C (centres unmarked) [FEMA 3455, N-ethyl-p-menthane-3-carboxamide]
% inhibition of CYP2C19 (CYP2C19): 74%
NOEL [1]: 8 mg/kg/day

c1csc(CNc2cc[nH]n2)c1 [M179 hydrochloride salt, N-(2-thienylmethyl)-1H-pyrazol-3-amine]
fold higher exposure of M179 in plasma than after an equimolar dose of S2227 ([2]; oral, mice): 158 fold
Mortality ([3]; females, 2000 mg/kg): 3/3
Mortality ([3]; males, 1000 mg/kg/day): 2/3
Mortality ([3]; males, 2000 mg/kg): 3/3

c1csc(CNc2cc[nH]n2)c1 [M179, N-(2-thienylmethyl)-1H-pyrazol-3-amine]
AUC0-last ratio M179/S2227 ([4]; S2227 iv 1.0 mg/kg, Rat (F)): 0.042
AUC0-last ratio M179/S2227 ([4]; S2227 iv 1.0 mg/kg, Rat (M)): 0.040
AUC0-last ratio M179/S2227 ([4]; S2227 oral gavage 10 mg/kg, Rat (F)): 48.9
AUC0-last ratio M179/S2227 ([4]; S2227 oral gavage 10 mg/kg, Rat (M)): 155
AUC0-last ratio M179/S2227 ([4]; S2227 oral gavage 30 mg/kg, Rat (F)): 86.2
AUC0-last ratio M179/S2227 ([4]; S2227 oral gavage 30 mg/kg, Rat (M)): 98.6
AUC0-last ratio M179/S2227 ([4]; S2227 oral gavage 100 mg/kg, Rat (F)): 38.1
AUC0-last ratio M179/S2227 ([4]; S2227 oral gavage 100 mg/kg, Rat (M)): 69.9
AUC(0-t) ([4]; female, iv, 1 mg/kg): 12.6 ± 5.02 ng·h/mL
Cmax ([4]; female, iv, 1 mg/kg): 14 ± 4.84 ng/mL
Tmax ([4]; female, iv, 1 mg/kg): 0.13 h
half-life ([4]; female, iv, 1 mg/kg): 0.82 h
AUC(0-t) ([4]; female, po, 10 mg/kg): 384 ± 267 ng·h/mL
Cmax ([4]; female, po, 10 mg/kg): 407 ± 289 ng/mL
Tmax ([4]; female, po, 10 mg/kg): 0.44 h
half-life ([4]; female, po, 10 mg/kg): 1.02 h
AUC(0-t) ([4]; female, po, 30 mg/kg): 2510 ± 1700 ng·h/mL
Cmax ([4]; female, po, 30 mg/kg): 1540 ± 1050 ng/mL
Tmax ([4]; female, po, 30 mg/kg): 0.75 h
half-life ([4]; female, po, 30 mg/kg): 1.06 h
AUC(0-t) ([4]; female, po, 100 mg/kg): 5980 ± 745 ng·h/mL
Cmax ([4]; female, po, 100 mg/kg): 1770 ± 457 ng/mL
Tmax ([4]; female, po, 100 mg/kg): 0.83 h
half-life ([4]; female, po, 100 mg/kg): 1.84 h
AUC(0-t) ([4]; male, iv, 1 mg/kg): 8.78 ± 1.97 ng·h/mL
Cmax ([4]; male, iv, 1 mg/kg): 15.1 ± 3.23 ng/mL
Tmax ([4]; male, iv, 1 mg/kg): 0.11 h
half-life ([4]; male, iv, 1 mg/kg): 0.28 h
AUC(0-t) ([4]; male, po, 10 mg/kg): 254 ± 102 ng·h/mL
Cmax ([4]; male, po, 10 mg/kg): 189 ± 94.5 ng/mL
Tmax ([4]; male, po, 10 mg/kg): 0.5 h
half-life ([4]; male, po, 10 mg/kg): 1.12 h
AUC(0-t) ([4]; male, po, 30 mg/kg): 614 ± 201 ng·h/mL
Cmax ([4]; male, po, 30 mg/kg): 290 ± 115 ng/mL
Tmax ([4]; male, po, 30 mg/kg): 0.75 h
half-life ([4]; male, po, 30 mg/kg): 1.29 h
AUC(0-t) ([4]; male, po, 100 mg/kg): 3500 ± 813 ng·h/mL
Cmax ([4]; male, po, 100 mg/kg): 5.64 µM and 1010 ng/mL
Tmax ([4]; male, po, 100 mg/kg): 1.13 h
half-life ([4]; male, po, 100 mg/kg): 1.83 h
AUC0-last/dose ([4]; dosed S2227 iv 1.0 mg/kg, Rat (F)): 12.6 ng·h/mL/mg/kg
AUC0-last/dose ([4]; dosed S2227 iv 1.0 mg/kg, Rat (M)): 8.78 ng·h/mL/mg/kg
AUC0-last/dose ([4]; dosed S2227 oral gavage 10 mg/kg, Rat (F)): 38.4 ng·h/mL/mg/kg
AUC0-last/dose ([4]; dosed S2227 oral gavage 10 mg/kg, Rat (M)): 25.4 ng·h/mL/mg/kg
AUC0-last/dose ([4]; dosed S2227 oral gavage 30 mg/kg, Rat (F)): 83.7 ng·h/mL/mg/kg
AUC0-last/dose ([4]; dosed S2227 oral gavage 30 mg/kg, Rat (M)): 20.5 ng·h/mL/mg/kg
AUC0-last/dose ([4]; dosed S2227 oral gavage 100 mg/kg, Rat (F)): 59.8 ng·h/mL/mg/kg
AUC0-last/dose ([4]; dosed S2227 oral gavage 100 mg/kg, Rat (M)): 35.0 ng·h/mL/mg/kg
relative EIC peak area (%) compared to S2227 peak area at T = 0 min [5]: 10.26%
Reverse mutation (in vitro) [6]: not mutagenic; also recorded: Negative
relative EIC peak area (%) compared to S2227 peak area at T = 0 min [7]: 0.91%
AUC(0-t) ([2]; 20 mg/kg): 4370 ng·h/mL
AUC(0-t) ([2]; 30 mg/kg): 27.6 ng·h/mL
Chromosome aberration (in vitro) ([8]; 280-2160 μg/mL 4 h -S9, 100-1840 μg/mL 4 h +S9, 25-280 μg/mL 20 h -S9): Positive (4 h,⿿S9)
induction of structural aberrations ([8]; S9-activated test system): negative
induction of numerical aberrations ([8]; non-activated and S9-activated test systems): negative
induction of structural aberrations ([8]; non-activated test system): positive
relative EIC peak area (%) compared to S2227 peak area at T = 0 min [9]: 37.29%
Micronucleus formation (in vivo) ([3]; males: 125, 250, 500 mg/kg bw, females: 250, 500, 1000 mg/kg bw (oral)): did not induce micronuclei; also recorded: Negative
AUC0-last ratio M179/S2227 ([10]; S2227 iv 1.0 mg/kg): 0.007
AUC0-last ratio M179/S2227 ([10]; S2227 oral gavage 10 mg/kg): 0.187
AUC0-last ratio M179/S2227 ([10]; S2227 oral gavage 30 mg/kg): 0.139
AUC0-last ratio M179/S2227 ([10]; S2227 oral gavage 100 mg/kg): 0.243
AUC(0-t) ([10]; iv, 1 mg/kg): 6.63 ± 0.9 ng·h/mL
Cmax ([10]; iv, 1 mg/kg): 5.2 ± 0.9 ng/mL
Tmax ([10]; iv, 1 mg/kg): 0.5 h
half-life ([10]; iv, 1 mg/kg): 1.1 h
AUC(0-t) ([10]; po, 10 mg/kg): 22.2 ± 8.78 ng·h/mL
Cmax ([10]; po, 10 mg/kg): 10.2 ± 4.84 ng/mL
Tmax ([10]; po, 10 mg/kg): 4.67 h
half-life ([10]; po, 10 mg/kg): 4.77 h
AUC(0-t) ([10]; po, 30 mg/kg): 31 ± 15.4 ng·h/mL
Cmax ([10]; po, 30 mg/kg): 6.81 ± 2.15 ng/mL
Tmax ([10]; po, 30 mg/kg): 1 h
half-life ([10]; po, 30 mg/kg): 2.27 h
AUC(0-t) ([10]; po, 100 mg/kg): 171 ± 144 ng·h/mL
Cmax ([10]; po, 100 mg/kg): 129 nM and 23.1 ng/mL
Tmax ([10]; po, 100 mg/kg): 10 h
half-life ([10]; po, 100 mg/kg): 4.69 h
AUC0-last/dose ([10]; dosed S2227 iv 1.0 mg/kg): 6.63 ng·h/mL/mg/kg
AUC0-last/dose ([10]; dosed S2227 oral gavage 10 mg/kg): 2.22 ng·h/mL/mg/kg
AUC0-last/dose ([10]; dosed S2227 oral gavage 30 mg/kg): 1.03 ng·h/mL/mg/kg
AUC0-last/dose ([10]; dosed S2227 oral gavage 100 mg/kg): 1.71 ng·h/mL/mg/kg
DNA damage (in vivo), liver Comet assay (liver cells): negative (non-DNA damaging); also recorded: Negative
relative EIC peak area (%) compared to S2227 peak area at T = 0 min [11]: 6.47%

CCN(Cc1cccs1)C(=O)COc1ccc(C)cc1 [S5031, 2-(4-methylphenoxy)-N-ethyl-N-(2-thienylmethyl) acetamide]
AUC0-8h ratio (acid/amine) ([12]; jugular vein (JV)): 23.0
AUC0-8h ratio (amide/acid) ([12]; jugular vein (JV)): 0.013
AUC0-8h ratio (acid/amine) ([12]; portal vein (PV)): 13.3
AUC0-8h ratio (amide/acid) ([12]; portal vein (PV)): 0.52
